Assay results: ChEMBL document CHEMBL1122572, “Improved synthesis and antitumor evaluation of 5,8-dideazaisofolic acid and closely related analogues” (J Med Chem, 1984)

Columns and labels:
SW480 = experiment: In vitro inhibition of growth of the human gastrointestinal adenocarcinoma cells SW480; format: functional, cell-based
Summary of the method: (§1)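 Monodispersed growing cells (0.7-1 × 10^5 in 1 mL medium) were added to wells already holding 0–50 μL of drug solution. Drug was dissolved fresh in 0.1 M NaOH and diluted with pH 7.0 phosphate buffer. Cells were incubated 72–96 h at 37 °C in humidified 8% CO₂, trypsinized and counted on a Coulter counter. IC50 was the concentration giving 50% growth inhibition versus untreated controls.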

HT-29 = experiment: In vitro inhibition of growth of the human gastrointestinal adenocarcinoma cells HT-29; format: functional, cell-based; summary of the method: as §1
WiDr = experiment: In vitro inhibition of growth of the human gastrointestinal adenocarcinoma cells WIDR; format: functional, cell-based; summary of the method: as §1
[1] = In vitro inhibition of growth of the human gastrointestinal adenocarcinoma cells HaTu80; format: functional; summary of the method: as §1

Compound	IC50 (SW480) [µM]	IC50 (HT-29) [µM]	IC50 (WiDr) [µM]	IC50 ([1]; Homo sapiens) [µM]	IC50 [1] [µM]
Nc1nc(=O)c2cc(NCc3ccc(C(=O)N[C@H](CCC(=O)O)C(=O)O)cc3)ccc2[nH]1	> 300	> 300	> 300	> 300	–
Cc1c(NCc2ccc(C(=O)NC(CCC(=O)O)C(=O)O)cc2)ccc2nc(N)nc(O)c12 (centres undefined)	10	1.1	4	4	–
CN(Cc1ccc(C(=O)NC(CCC(=O)O)C(=O)O)cc1)c1ccc2nc(N)nc(O)c2c1 (centres undefined)	5	3.2	6.3	4.8	–
Nc1nc(O)c2cc(N(C=O)Cc3ccc(C(=O)NC(CCC(=O)O)C(=O)O)cc3)ccc2n1 (centres undefined)	150	100	195	95	–
Nc1nc(=O)c2cc(NCc3ccc(C(=O)NC(CCC(=O)O)C(=O)O)cc3)ccc2[nH]1 (stereo in doubt; form 1)	–	–	–	–	4.5

More lines, in order of falling IC50 (SW480), values ahead:

IC50 (SW480) [µM]	IC50 (HT-29) [µM]	Compound	IC50 (WiDr) [µM]	IC50 ([1]; Homo sapiens) [µM]	IC50 [1] [µM]
4.8	2.7	Cc1c(N(C)Cc2ccc(C(=O)NC(CCC(=O)O)C(=O)O)cc2)ccc2nc(N)nc(O)c12 (centres undefined)	4.8	3.6	–
0.2	0.2	Nc1nc(N)c2cc(NCc3ccc(C(=O)NC(CCC(=O)O)C(=O)O)cc3)ccc2n1 (centres undefined)	0.2	0.15	–
0.015	0.018	CN(Cc1cnc2nc(N)nc(N)c2n1)c1ccc(C(=O)N[C@@H](CCC(=O)O)C(=O)O)cc1 [METHOTREXATE]	0.025	0.009	–
